From ChEMBL document CHEMBL4011600, “Identification of compounds with cytotoxic activity from the leaf of the Nigerian medicinal plant, Anacardium occidentale L. (Anacardiaceae)” (Bioorg Med Chem, 2017)

Legend:
HeLa [1] = experiment: Cytotoxicity against human HeLa cells assessed as reduction in cell viability after 48 hrs by Alamar blue staining based fluorescence assay; format: functional
Outline: (§1)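 HeLa cells seeded at 1×10^5 cells/ml in MEM with 10% FBS, 1% NEAA, 2 mM glutamine and 1% antibiotic-antimycotic, grown 24 h at 37°C under 5% CO2. Compounds then added for 48 h at concentrations up to 1.6 mM. Readings normalized to DMSO-only controls set at 100%.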

HeLa [2] = experiment: Induction of morphological changes in human HeLa cells assessed as loss of cells by microscopic method; format: functional, cell-based
Outline: (§2)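 HeLa cells seeded at 1×10^5 cells/ml and grown for 24 h at 37°C under 5% CO2, then exposed to compounds for 48 h. Cell loss and rounding of the remaining cells were judged against DMSO-treated controls by inverted phase microscopy at ×10 magnification, with camera images taken after treatment.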

HeLa [3] = experiment: Induction of morphological changes in human HeLa cells assessed as cell rounding by microscopic method; format: functional, cell-based; outline: as §2
HeLa [4] = experiment: Cytotoxicity against human HeLa cells assessed as reduction in cell viability at 1 uM after 48 hrs by Alamar blue staining based fluorescence assay relative to control; format: functional
Outline: as §1, with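 “mM. Alamar blue applied for 3 h, plates cooled to room temperature, fluorescence read at ex 544, em 590 nm.” for “mM.”, “100%. IC50 taken from concentration-response curve fits, mean ± SEM, n=3-4.” for “100%.”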

HeLa [5] = experiment: Cytotoxicity against human HeLa cells assessed as reduction in cell viability at 2.5 uM after 48 hrs by Alamar blue staining based fluorescence assay relative to control; format: functional
Outline: as §1, with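 “mM. Alamar blue applied for 3 h, plates cooled to room temperature, fluorescence read at ex 544, em 590 nm.” for “mM.”, “100%. IC50 taken from concentration-response curve fits, mean ± SEM, n=3-4.” for “100%.”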

HeLa [6] = experiment: Cytotoxicity against human HeLa cells assessed as reduction in cell viability at 5 uM after 48 hrs by Alamar blue staining based fluorescence assay relative to control; format: functional
Outline: as §1, with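 “mM. Alamar blue applied for 3 h, plates cooled to room temperature, fluorescence read at ex 544, em 590 nm.” for “mM.”, “100%. IC50 taken from concentration-response curve fits, mean ± SEM, n=3-4.” for “100%.”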

SMILES	Activity (HeLa [1])	IC50 (HeLa [1])	Activity (HeLa [2])	Activity (HeLa [3])	Activity (HeLa [4])	Activity (HeLa [5])	Activity (HeLa [6])
C=C1C(=O)O[C@@H]2/C=C(/C)[C@H](O)C/C=C(\C)[C@@H](O)[C@H](OC(=O)/C(C)=C\C)[C@@H]12	Dose-dependent effect	36.2 µM	Dose-dependent effect	Dose-dependent effect			
COC(=O)c1cc(OC)c(CCc2c(OC)cc(C(=O)OC)cc2OC)c(OC)c1	Dose-dependent effect	46.5 µM					
COc1cccc2c1C(=O)c1c(O)c3c(c(O)c1C2=O)C[C@@](O)(C(=O)CO)C[C@@H]3O[C@H]1C[C@H](N)[C@H](O)[C@H](C)O1 [DOXORUBICIN]		2.3 µM			106.5%	50.8%	40%
COC(=O)c1cc(O)c(O)c(O)c1 [GALLIC ACID METHYL ESTER]	Dose-dependent effect	267 µM					
